Experimental data of several laboratories.
Lines come from different studies, so protocols differ.
KIT L576P: Mast/stem cell growth factor receptor Kit (KIT, Homo sapiens, UniProt P10721, L576P)
KIT D816V: Mast/stem cell growth factor receptor Kit (KIT, Homo sapiens, UniProt P10721, D816V)
KIT: Mast/stem cell growth factor receptor Kit (KIT, Homo sapiens, UniProt P10721)
KIT T670I/V559D: Mast/stem cell growth factor receptor Kit (KIT, Homo sapiens, UniProt P10721, T670I/V559D)
KIT D816H: Mast/stem cell growth factor receptor Kit (KIT, Homo sapiens, UniProt P10721, D816H)
KIT A829P: Mast/stem cell growth factor receptor Kit (KIT, Homo sapiens, UniProt P10721, A829P)
KIT V559D: Mast/stem cell growth factor receptor Kit (KIT, Homo sapiens, UniProt P10721, V559D)

SMILES | target | observed | technique | concentration | remaining binding [%]
O=C(c1ccc(Nc2ncc(Cl)c(-c3cc4ccccc4s3)n2)cc1)N1CCC(N2CCCC2)CC1 | KIT L576P | binding | competition with immobilised ligand | 1 µM | 4.5
CN1CCN(c2ccc(Nc3nccc(-c4cccc([N+](=O)[O-])c4)n3)cc2C(F)(F)F)CC1 | KIT D816V | binding |  | 10 µM | 1.1
O=C(Nc1c[nH]nc1C(=O)NC1CCNCC1)c1cc(F)cc(F)c1 | KIT | binding | competition with immobilised ligand | 1 µM | 100
O=C(NCCCN1CCOCC1)c1ccc(Nc2ncc(Cl)c(-c3ccc(Cl)s3)n2)cc1 | KIT | binding | competition with immobilised ligand | 1 µM | 0.05
COc1cnc(Nc2cccc(S(N)(=O)=O)c2)nc1N1CCN(c2ccccc2)CC1 | KIT L576P | binding | competition with immobilised ligand | 1 µM | 80
C=CC(=O)N1CCC(C(=O)NCC(=O)N2CCN(c3nc(-c4cnc(N)nc4C(F)F)nc(N4CCOCC4)n3)CC2)CC1 | KIT D816V | binding | competition with immobilised ligand | 1 µM | 79
O=C(NCCCN1CCOCC1)c1ccc(Nc2nccc(-c3cc4ccccc4s3)n2)cc1 | KIT T670I/V559D | binding | competition with immobilised ligand | 1 µM | 29
Nc1ncc2c(n1)-c1c([nH]c3ccc(C#CC4CC4)cc13)CCCC2 | KIT D816V | binding | competition with immobilised ligand | 1 µM | 100
CN1CCN(c2ccc(Nc3nccc(-c4ccccc4)n3)cc2C(F)(F)F)CC1 | KIT L576P | binding |  | 10 µM | 0.45
O=C(c1ccc(Nc2nccc(-c3cc4ccccc4s3)n2)cc1)N1CCC(N2CCCC2)CC1 | KIT D816H | binding | competition with immobilised ligand | 1 µM | 18
O=C(Nc1cccnn1)N1CC(C/C=C/c2cncc(Oc3ccc(C(F)(F)F)cn3)n2)C1 | Mast/stem cell growth factor receptor Kit (KIT, Homo sapiens, UniProt P10721, V559D/V654A) | cell-free assay | competition with immobilised ligand | 1 µM | 100
CN(C)c1nccc(-c2cnc3ncccn23)n1 | KIT D816H | binding |  | 1 µM | 52
CC(C)(O)c1cncc(-c2nc3ccc(F)cc3n2C2CC2)c1 | KIT A829P | cell-free assay | competition with immobilised ligand | 1 µM | 100
COc1ncc2cc3ccccc3nc2c1C#N | KIT D816H | cell-free assay | competition with immobilised ligand | 5 µM | 100
O=C(NCC1CCOCC1)c1n[nH]cc1NC(=O)c1c(F)cccc1F | KIT V559D | binding | competition with immobilised ligand | 1 µM | 100
C[C@H]1CCN(c2nccc(-c3cnn4ncccc34)n2)C1 | KIT T670I/V559D | binding |  | 1 µM | 98
Cc1c(NC(=O)c2cc(C(N)=O)nc3cc(F)ccc23)c(C(F)(F)F)nn1Cc1ccc(C(C)(C)C)cc1 | KIT D816H | cell-free assay | competition with immobilised ligand | 1 µM | 100
c1cnn2ncc(-c3ccnc(N4CCC45COC5)n3)c2c1 | KIT V559D | binding |  | 1 µM | 78

SMILES | target | observed | technique | concentration | remaining binding [%]
N#CC1(c2ccccn2)CCN(Cc2cc(C(=O)N3CCCC3)c(=O)n3ccccc23)CC1 | KIT A829P | cell-free assay | competition with immobilised ligand | 1 µM | 50
CNC(=O)[C@@H]1CC[C@@H](n2c(-c3ccc4cnccc4c3)nc3ccc(C(=O)NCc4cccc(C(N)=O)c4)cc32)C1 | KIT A829P | binding | competition with immobilised ligand | 1 µM | 100
O=C(c1ccc(Nc2ncc(Cl)c(-c3ccc(Cl)s3)n2)cc1)N1CCC(N2CCCC2)CC1 | KIT A829P | binding | competition with immobilised ligand | 1 µM | 4.3
CN(C)c1ncc(F)c(-c2cnn3ncccc23)n1 | Mast/stem cell growth factor receptor Kit, autoinhibited (KIT, Homo sapiens, UniProt P10721) | binding |  | 1 µM | 73
C[C@@H](c1ccc(-n2cnc3c(N)ncnc32)cc1)N1CCc2nn(C)c(Cc3ccccc3)c2C1=O | KIT A829P | binding | competition with immobilised ligand | 0.1 µM | 52
COc1cnc(Nc2cccc(S(N)(=O)=O)c2)nc1N1CCN(c2ccccc2)C(=O)C1 | KIT T670I/V559D | binding | competition with immobilised ligand | 1 µM | 100
CN(CCCC(F)(F)F)c1nccc(-c2cnn3ncccc23)n1 | KIT D816H | binding |  | 1 µM | 77
c1cncc(-c2cccc(Nc3nccc(NC4CCCCC4)n3)c2)c1 | KIT D816V | binding | competition with immobilised ligand | 10 µM | 0.75
CC(C)(C)c1ccc(-c2nc(CBr)nn2-c2cccc(O)c2)cc1 | KIT | cell-free assay | competition with immobilised ligand | 10 µM | 97
CC1CCCN1c1nccc(-c2cnn3ncccc23)n1 (stereo not drawn) | KIT L576P | binding |  | 1 µM | 100
O=C(Nc1cccnn1)N1CCC(=Cc2cccc(Oc3ccc(C(F)(F)F)cn3)c2)CC1 | KIT T670I/V559D | cell-free assay | competition with immobilised ligand | 1 µM | 96
Cc1cnc(Nc2ccc(C(=O)N3CCC(N4CCCC4)CC3)cc2)nc1-c1cc2ccccc2s1 | KIT T670I/V559D | binding | competition with immobilised ligand | 1 µM | 10
COc1ccc2cc(OCC3(C(=O)O)CN(C(=O)c4ccc(F)cc4)C3)ccc2c1 | KIT T670I/V559D | cell-free assay | competition with immobilised ligand | 1 µM | 100
CN(c1nccc(-c2cnn3ncccc23)n1)C1CC1 | KIT D816V | binding |  | 1 µM | 85
O=C(O)[C@H]1[C@H](Cn2nnc3ccccc3c2=O)CC[C@@H]1C(=O)c1ccc(OCCC2CCOCC2)cc1 | KIT L576P | cell-free assay | competition with immobilised ligand | 1 µM | 96
CCN1CCN(Cc2ccc(C(=O)Nc3ccc(C)c(Oc4ccc5c(c4)CC(=O)N5)c3)cc2C(F)(F)F)CC1 | KIT V559D | binding | competition with immobilised ligand | 1 µM | 0.4
Cc1cc(NC(=O)c2cccc(S(F)(F)(F)(F)F)c2)cc(-n2ccn3nc(-c4cccnc4)cc23)c1 | KIT A829P | cell-free assay | competition with immobilised ligand | 1 µM | 100
Cc1cnn2ncc(-c3ccnc(N(C)C)n3)c2c1 | KIT V559D | binding |  | 1 µM | 100
